Test results as given in ChEMBL document CHEMBL3045304, “Sesquiterpene lactones with potential use as natural herbicide models. 2. guaianolides” (2000).
Active and inactive are the calls of the source. The rule behind the calls is not given here.

test system: Allium cepa; test: Inhibition of germination of Allium cepa cv. Valenciana (onion) at 0.1 mM or 1 mM after 5 days relative to untreated control; format: functional

Which inhibition does the source give for `C=C1[C@@H]2[C@H]3OC(=O)[C@@H](CO)[C@@H]3CCC(=C)[C@@H]2C[C@H]1O` here?
The inhibition was “inactive”.

test system: Triticum aestivum; test: Inhibition of root length of Triticum aestivum cv. Cortex (wheat) at 0.1 mM or 1 mM after 5 days relative to untreated control; format: functional
How it was run: (§1)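 Wheat: 10 seeds per dish on filter paper with 5 mL test solution, 5 days in the dark at 25 °C, 10 replicates per concentration. Stock test solutions were 10^-3 or 10^-4 M in 10 mM MES, with lower levels made by dilution, all at pH 6.0. Parallel controls were run. Output is % difference from control.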

`C=C1[C@@H]2[C@H]3OC(=O)[C@@H](CO)[C@@H]3CCC(=C)[C@@H]2C[C@H]1O` was tested. Which inhibition did it give?
The inhibition was “inactive”.

test system: Triticum aestivum; test: Inhibition of hypocotyl length of Triticum aestivum cv. Cortex (wheat) at 0.1 mM or 1 mM after 5 days relative to untreated control; format: functional; how it was run: as §1

How did the inhibition turn out when `C=C1[C@@H]2[C@H]3OC(=O)[C@@H](CO)[C@@H]3CCC(=C)[C@@H]2C[C@H]1O` was run?
Its inhibition is “inactive”.

test system: Triticum aestivum; test: Inhibition of germination of Triticum aestivum cv. Cortex (wheat) at 0.1 mM or 1 mM after 5 days relative to untreated control; format: functional; how it was run: as §1

How did the inhibition turn out when `C=C1[C@@H]2[C@H]3OC(=O)[C@@H](CO)[C@@H]3CCC(=C)[C@@H]2C[C@H]1O` was run?
Its inhibition is “inactive”.

test system: Solanum lycopersicum; test: Inhibition of hypocotyl length of Solanum lycopersicum cv. Tres Cantos (tomato) at 0.1 mM or 1 mM after 5 days relative to untreated control; format: functional
How it was run: (§2)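 Lettuce and tomato seeds, 25 per dish on filter paper, received 5 mL test solution. Incubation was 5 days in the dark at 25 °C, with four replicates per concentration. Solutions were made at 10^-3 or 10^-4 M in 10 mM MES, diluted serially, and adjusted to pH 6.0. Parallel controls were run. Results are % difference from control.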

How did the inhibition turn out when `C=C1[C@@H]2[C@H]3OC(=O)[C@@H](CO)[C@@H]3CCC(=C)[C@@H]2C[C@H]1O` was run?
The inhibition was “inactive”.

test system: Solanum lycopersicum; test: Inhibition of root length of Solanum lycopersicum cv. Tres Cantos (tomato) at 0.1 mM or 1 mM after 5 days relative to untreated control; format: functional; how it was run: as §2

For `C=C1[C@@H]2[C@H]3OC(=O)[C@@H](CO)[C@@H]3CCC(=C)[C@@H]2C[C@H]1O`, which inhibition is on record?
The inhibition was “inactive”.

test system: Allium cepa; test: Inhibition of root length of Allium cepa cv. Valenciana (onion) at 0.1 mM or 1 mM after 5 days relative to untreated control; format: functional

For `C=C1[C@@H]2[C@H]3OC(=O)[C@@H](CO)[C@@H]3CCC(=C)[C@@H]2C[C@H]1O`, which inhibition is on record?
The inhibition was “inactive”.

test system: Triticum aestivum; test: Stimulation of hypocotyl length of Triticum aestivum cv. Cortex (wheat) at 0.1 mM or 1 mM after 5 days relative to untreated control; format: functional; how it was run: as §1

Which Activity does the source give for `C=C1[C@@H]2[C@H]3OC(=O)[C@@H](CO)[C@@H]3CCC(=C)[C@@H]2C[C@H]1O` here?
The Activity was “inactive”.

test system: Triticum aestivum; test: Stimulation of root length of Triticum aestivum cv. Cortex (wheat) at 0.1 mM or 1 mM after 5 days relative to untreated control; format: functional; how it was run: as §1

With `C=C1[C@@H]2[C@H]3OC(=O)[C@@H](CO)[C@@H]3CCC(=C)[C@@H]2C[C@H]1O` as the molecule, how does the Activity read?
The Activity was “inactive”.

test system: Solanum lycopersicum; test: Inhibition of germination of Solanum lycopersicum cv. Tres Cantos (tomato) at 0.1 mM or 1 mM after 5 days relative to untreated control; format: functional; how it was run: as §2

For `C=C1[C@@H]2[C@H]3OC(=O)[C@@H](CO)[C@@H]3CCC(=C)[C@@H]2C[C@H]1O`, which inhibition is on record?
The inhibition was “inactive”.

test system: Lactuca sativa; test: Inhibition of hypocotyl length of Lactuca sativa cv. Roman (lettuce) at 0.1 mM or 1 mM after 5 days relative to untreated control; format: functional; how it was run: as §2

`C=C1[C@@H]2[C@H]3OC(=O)[C@@H](CO)[C@@H]3CCC(=C)[C@@H]2C[C@H]1O` was tested. Which “inhibition (INH)” value did it give?
Its value is greater than 40%.

test system: Lactuca sativa; test: Inhibition of root length of Lactuca sativa cv. Roman (lettuce) at 0.1 mM or 1 mM after 5 days relative to untreated control; format: functional; how it was run: as §2

For `C=C1[C@@H]2[C@H]3OC(=O)[C@@H](CO)[C@@H]3CCC(=C)[C@@H]2C[C@H]1O`, which “inhibition (INH)” value is on record?
The value was 20%.

test system: Lactuca sativa; test: Inhibition of germination of Lactuca sativa cv. Roman (lettuce) at 0.1 mM or 1 mM after 5 days relative to untreated control; format: functional; how it was run: as §2

Which “inhibition (INH)” value does the source give for `C=C1[C@@H]2[C@H]3OC(=O)[C@@H](CO)[C@@H]3CCC(=C)[C@@H]2C[C@H]1O` here?
The value was less than 20%.

test system: Triticum aestivum; test: Stimulation of germination of Triticum aestivum cv. Cortex (wheat) at 0.1 mM or 1 mM after 5 days relative to untreated control; format: functional; how it was run: as §1

`C=C1[C@@H]2[C@H]3OC(=O)[C@@H](CO)[C@@H]3CCC(=C)[C@@H]2C[C@H]1O` was tested. Which Activity did it give?
Its Activity is “inactive”.

test system: Solanum lycopersicum; test: Stimulation of hypocotyl length of Solanum lycopersicum cv. Tres Cantos (tomato) at 0.1 mM or 1 mM after 5 days relative to untreated control; format: functional; how it was run: as §2

For `C=C1[C@@H]2[C@H]3OC(=O)[C@@H](CO)[C@@H]3CCC(=C)[C@@H]2C[C@H]1O`, which Activity is on record?
Its Activity is “inactive”.

test system: Solanum lycopersicum; test: Stimulation of root length of Solanum lycopersicum cv. Tres Cantos (tomato) at 0.1 mM or 1 mM after 5 days relative to untreated control; format: functional; how it was run: as §2

For `C=C1[C@@H]2[C@H]3OC(=O)[C@@H](CO)[C@@H]3CCC(=C)[C@@H]2C[C@H]1O`, which Activity is on record?
The Activity was “inactive”.

test system: Solanum lycopersicum; test: Stimulation of germination of Solanum lycopersicum cv. Tres Cantos (tomato) at 0.1 mM or 1 mM after 5 days relative to untreated control; format: functional; how it was run: as §2

Which Activity does the source give for `C=C1[C@@H]2[C@H]3OC(=O)[C@@H](CO)[C@@H]3CCC(=C)[C@@H]2C[C@H]1O` here?
The Activity was “inactive”.

test system: Lepidium sativum; test: Stimulation of hypocotyl length of Lepidium sativum at 0.1 mM or 1 mM after 5 days relative to untreated control; format: functional

With `C=C1[C@@H]2[C@H]3OC(=O)[C@@H](CO)[C@@H]3CCC(=C)[C@@H]2C[C@H]1O` as the molecule, how does the Activity read?
The Activity was less than 20%.

test system: Lepidium sativum; test: Stimulation of root length of Lepidium sativum at 0.1 mM or 1 mM after 5 days relative to untreated control; format: functional

How did the Activity turn out when `C=C1[C@@H]2[C@H]3OC(=O)[C@@H](CO)[C@@H]3CCC(=C)[C@@H]2C[C@H]1O` was run?
Its Activity is 20%.

test system: Lactuca sativa; test: Stimulation of root length of Lactuca sativa cv. Roman (lettuce) at 0.1 mM or 1 mM after 5 days relative to untreated control; format: functional; how it was run: as §2

`C=C1[C@@H]2[C@H]3OC(=O)[C@@H](CO)[C@@H]3CCC(=C)[C@@H]2C[C@H]1O` was tested. Which Activity did it give?
The Activity was 20%.

test system: Lactuca sativa; test: Stimulation of hypocotyl length of Lactuca sativa cv. Roman (lettuce) at 0.1 mM or 1 mM after 5 days relative to untreated control; format: functional; how it was run: as §2

`C=C1[C@@H]2[C@H]3OC(=O)[C@@H](CO)[C@@H]3CCC(=C)[C@@H]2C[C@H]1O` was tested. Which Activity did it give?
Its Activity is greater than 40%.

test system: Lactuca sativa; test: Stimulation of germination of Lactuca sativa cv. Roman (lettuce) at 0.1 mM or 1 mM after 5 days relative to untreated control; format: functional; how it was run: as §2

`C=C1[C@@H]2[C@H]3OC(=O)[C@@H](CO)[C@@H]3CCC(=C)[C@@H]2C[C@H]1O` was tested. Which Activity did it give?
Its Activity is less than 20%.

test system: Lepidium sativum; test: Inhibition of root length of Lepidium sativum at 0.1 mM or 1 mM after 4 days relative to untreated control

`C=C1[C@@H]2[C@H]3OC(=O)[C@@H](CO)[C@@H]3CCC(=C)[C@@H]2C[C@H]1O` was tested. Which “inhibition (INH)” value did it give?
The value was 20%.

test system: Lepidium sativum; test: Inhibition of germination of Lepidium sativum at 0.1 mM or 1 mM after 4 days relative to untreated control

How did the Activity turn out when `C=C1[C@@H]2[C@H]3OC(=O)[C@@H](CO)[C@@H]3CCC(=C)[C@@H]2C[C@H]1O` was run?
The Activity was “inactive”.

What about the inhibition of the same molecule?
The inhibition was “inactive”.

test system: Lepidium sativum; test: Inhibition of hypocotyl length of Lepidium sativum at 0.1 mM or 1 mM after 4 days relative to untreated control

Which “inhibition (INH)” value does the source give for `C=C1[C@@H]2[C@H]3OC(=O)[C@@H](CO)[C@@H]3CCC(=C)[C@@H]2C[C@H]1O` here?
Its value is less than 20%.

test system: Allium cepa; test: Stimulation of root length of Allium cepa cv. Valenciana (onion) at 0.1 mM or 1 mM after 7 days relative to untreated control

How did the Activity turn out when `C=C1[C@@H]2[C@H]3OC(=O)[C@@H](CO)[C@@H]3CCC(=C)[C@@H]2C[C@H]1O` was run?
The Activity was “inactive”.

test system: Allium cepa; test: Stimulation of germination of Allium cepa cv. Valenciana (onion) at 0.1 mM or 1 mM after 7 days relative to untreated control

With `C=C1[C@@H]2[C@H]3OC(=O)[C@@H](CO)[C@@H]3CCC(=C)[C@@H]2C[C@H]1O` as the molecule, how does the Activity read?
The Activity was “inactive”.

test system: Allium cepa; test: Inhibition of hypocotyl length of Allium cepa cv. Valenciana (onion) at 0.1 mM or 1 mM after 7 days relative to untreated control

How did the inhibition turn out when `C=C1[C@@H]2[C@H]3OC(=O)[C@@H](CO)[C@@H]3CCC(=C)[C@@H]2C[C@H]1O` was run?
Its inhibition is “inactive”.

test system: Allium cepa; test: Stimulation of hypocotyl length of Allium cepa cv. Valenciana (onion) at 0.1 mM or 1 mM after 7 days relative to untreated control

Which Activity does the source give for `C=C1[C@@H]2[C@H]3OC(=O)[C@@H](CO)[C@@H]3CCC(=C)[C@@H]2C[C@H]1O` here?
Its Activity is “inactive”.
